Assay outcomes (PubChem BioAssay)
RGS4 pot: RGS4 potentiation or activation | HEK293 M3R/inducible RGS4, carbachol calcium flux Fluo4; stronger effect = lower value | B-score at 10 µM | hit rate 0.92% among 310,000 | AID 463111;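 active means B-score of the integrated calcium signal more than 4 SD below the library mean, with starting fluorescence not abnormally high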;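 further: negative B-score means reduced calcium response which marks RGS4 activation or potentiation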
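test system = M3R-expressing HEK293 line, RGS4 induced by doxycycline | probe or stimulus = carbachol at ECmax as muscarinic agonist stimulus | timing = dye loading 30 min 37 °C, buffer rest 30 min RT | signal = calcium dye Fluo4 fluorescence | evaluation = B score from integrated fluorescence ratio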
MrgX1 agonist: human MrgX1 receptor agonism, primary screen. MrgX1-HEK293 cells, Fluo-4 calcium fluorescence, agonist mode; stronger effect = higher value. hit rate 0.44% among 310,000. B-score at 10 µM. AID 588627;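 active means calcium response B-score plate-corrected fluorescence ratio at least 3 library SD, with starting fluorescence B-score inside 5 SD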
Target sequence (Q96LB2 whole entry, looked up): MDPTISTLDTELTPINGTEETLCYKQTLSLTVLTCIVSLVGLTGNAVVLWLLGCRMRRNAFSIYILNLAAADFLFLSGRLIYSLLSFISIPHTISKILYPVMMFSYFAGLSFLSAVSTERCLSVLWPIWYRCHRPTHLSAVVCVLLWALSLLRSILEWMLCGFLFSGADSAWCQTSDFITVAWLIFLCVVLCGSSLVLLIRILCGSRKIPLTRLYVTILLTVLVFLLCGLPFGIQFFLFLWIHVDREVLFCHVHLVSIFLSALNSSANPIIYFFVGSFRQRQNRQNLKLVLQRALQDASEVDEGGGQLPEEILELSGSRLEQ
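Material: HEK293 cells stably expressing human MrgX1 receptor | Quantity: 15,000 cells per well | Times: Cells plated overnight, dye loaded 0.5 h 37 °C, 0.5 h room temperature | Measured by: Kinetic Fluo-4 NW fluorescence of intracellular calcium | Control set: Positive and negative controls per plate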
RGS4 inh: inhibitors of human RGS4 | HEK293 M3R/RGS4 inducible, Fluo-4 calcium flux; stronger effect = higher value; triggered by carbachol at its EC20 | B-score at 10 µM | hit rate 0.45% among 310,000 | P49798;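 active means B-score, a plate-corrected calcium signal, over three deviations above library mean, with baseline fluorescence within five deviations of library mean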;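 further: RGS4 expression induced by doxycycline in cells with stable M3 receptor; B-score is computed from the integrated fluorescence ratio over baseline after carbachol; higher B-score means a larger calcium signal and so more RGS4 inhibition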
Target sequence (P49798 whole entry, looked up): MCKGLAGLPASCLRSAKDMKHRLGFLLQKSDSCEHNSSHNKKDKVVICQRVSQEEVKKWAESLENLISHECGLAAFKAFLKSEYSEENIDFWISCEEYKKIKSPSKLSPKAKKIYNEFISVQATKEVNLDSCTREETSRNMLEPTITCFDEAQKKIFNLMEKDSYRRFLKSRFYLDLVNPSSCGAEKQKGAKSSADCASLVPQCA
MrgX1 allo act: human MrgX1 positive allosteric modulation, primary screen. B-score at 10 µM. Q96LB2. AID 588675. hit rate 0.63% among 310,000. MrgX1-HEK293, Fluo-4 calcium flux, FDSS; stronger effect = higher value;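 active means plate-corrected calcium response at least 3 library SD above typical, normal starting fluorescence, not activating the receptor alone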;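 further: compound read alongside a low EC10 to EC30 dose of BAM8-22 agonist; peak minus trough fluorescence over baseline measured at the second addition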
MrgX1 antag: antagonists of human MrgX1 receptor; Q96LB2; MRGX1-HEK293 calcium flux, Fluo-4, BAM8-22 antagonism; stronger effect = lower value; B-score at 10 µM; hit rate 1.3% among 310,000;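 active means calcium-response B-score plate-corrected more than 3 library SD below zero, starting fluorescence within 5 deviations, no agonist response on first addition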;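 further: peak minus trough fluorescence over baseline after final BAM8-22 challenge near maximal dose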
RGS4 block valid: RGS4 inhibitor validation; HEK293 M3R/RGS4, carbachol calcium Fluo-4 fluorescence; carbachol added at its EC20; 0 = buffer wells, 100 = carbachol control; AID 492999; shares compounds with RGS4 inh; hit rate 65% among 1,700; calcium response, % at 10 µM;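 active means duplicate-averaged calcium response above the buffer-only control mean plus 5 SD of those controls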;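 further: integrated fluorescence ratio F max minus min over baseline F0; higher response in RGS4-induced cells means RGS4 inhibition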
RGS4 uninduced: checks RGS4 inhibitor effects in non-induced HEK293 M3R cells | AID 493000 | shares compounds with RGS4 inh | hit rate 20% among 1,900 | carbachol calcium Fluo-4; submaximal (EC20) carbachol stimulus; buffer wells 0%, carbachol control wells 100% | activity (percent), % at 10 µM; call rule not given here;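 further: RGS4 induction absent so cells express M3R without RGS4; higher means more calcium signal and flags a non-specific hit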
RGS4 inh ctr2: second RGS4 inhibitor counter-screen in uninduced cells lacking carbachol; shares compounds with RGS4 inh; HEK293 M3R/RGS4 non-induced, Fluo-4 calcium, no carbachol; normalised: buffer wells 0%, carbachol wells 100%; calcium response (agonist-mode artifact), % at 10 µM; hit rate 22% among 1,900; AID 493001;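 active means duplicate-averaged calcium rise in uninduced cells above buffer wells' mean plus 5 SD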
Each line names hits and unclear results; the compound was inactive in the other large screens (follow-up assays come after a bar, where shown). Shown are actives, neighbours in structure and some others; about 3.5% of the full set was active somewhere.

COc1ccc(CNC(=O)C(=O)NCCC2CCCCN2S(=O)(=O)c2ccccc2)cc1 (stereo not drawn)	none
CCn1nc(NS(=O)(=O)c2ccc([N+](=O)[O-])cc2)c2cc3ccccc3nc21	none | RGS4 uninduced inactive | RGS4 inh ctr2 inactive
Cc1cc2cc(C)c(NCCNC(=O)c3ccccc3)nc2cc1C	none | RGS4 block valid inactive | RGS4 uninduced inactive | RGS4 inh ctr2 inactive
O=C(/C=C/c1cccc(O)c1)c1cccnc1	RGS4 inh 5.76 | RGS4 block valid 8.5% | RGS4 uninduced inactive | RGS4 inh ctr2 10.5%
COC(=O)c1ccc(COc2ccccc2/C=C(\C#N)C(=O)NC(C)C)cc1	none
Cc1cccc(NC2=NCC(=O)N2Cc2ccccc2)c1	none | RGS4 uninduced 32.0% | RGS4 inh ctr2 inactive
COc1cc(/C=C2/S/C(=N/S(=O)(=O)Cc3ccccc3)NC2=O)c([N+](=O)[O-])cc1OC	none | RGS4 block valid inactive | RGS4 uninduced inactive | RGS4 inh ctr2 inactive
Cn1ncc(Cl)c1C(=O)Nc1nc2ccc(Cl)cc2s1	none
Cc1cc(=O)[nH]c(SCC(=O)Nc2nc(-c3ccccc3)cs2)n1	none | RGS4 uninduced inactive | RGS4 inh ctr2 inactive
O=C(Cc1ccc([N+](=O)[O-])cc1)N1CCCCCC1	none
CCOc1ccc(C(=O)CCN2CCCCCC2)cc1	RGS4 inh 11 | RGS4 block valid inactive | RGS4 uninduced inactive | RGS4 inh ctr2 20%
Clc1ccc(C2=Nn3c(nnc3-c3n[nH]c4c3CCC4)SC2)cc1	none | RGS4 block valid inactive | RGS4 uninduced inactive | RGS4 inh ctr2 inactive
O=C1/C(=C/c2cccc(Br)c2)SC(=S)N1CCC(=O)N(CCO)c1ccccc1	RGS4 inh 5.3 | RGS4 block valid 16% | RGS4 uninduced 34% | RGS4 inh ctr2 inactive
CCOc1cc(/C=C2/NC(=O)N(CC(=O)Nc3cccc(C)c3)C2=O)ccc1OCC(N)=O	none
COc1ccc(CCNCC(O)Cn2c3ccccc3c3ccccc32)cc1OC (stereo not drawn)	RGS4 inh 17 | RGS4 block valid 62% | RGS4 uninduced inactive | RGS4 inh ctr2 14%
Cc1ccccc1C1C(C#N)=C2N=C(N)c3ccccc3N2C2=C1C(=O)CCC2 (stereo not drawn)	none
Cc1ccc(-c2nc3c(c(=O)[nH]c(=O)n3Cc3ccccc3)n2Cc2ccccc2)o1	RGS4 inh 8.2 (no result: MrgX1 agonist, MrgX1 allo act, MrgX1 antag) | RGS4 block valid 24% | RGS4 uninduced inactive | RGS4 inh ctr2 7.0%
CCN1CCN(C(=O)CN(c2cc(OC)ccc2OC)S(C)(=O)=O)CC1	none
CC(NCC(O)COCCC12CC3CC(CC(C3)C1)C2)c1ccccc1 (stereo not drawn)	RGS4 inh 4.7 | RGS4 block valid inactive | RGS4 uninduced inactive | RGS4 inh ctr2 24%
c1ccc(-n2cnc3cc(NCc4cccs4)ccc32)cc1	none
CCC1(C)Cc2ccccc2-c2nc(NCCO)[nH]c(=O)c21 (stereo not drawn)	RGS4 inh 7.96 | RGS4 block valid 20.5% | RGS4 uninduced inactive | RGS4 inh ctr2 inactive
Cn1nc(-c2ccc(Cl)cc2)c2cc(C(=O)N3CCOCC3)sc21	none
O=C(COC(=O)c1ccc2ccccc2c1)Nc1ncc(C(F)(F)F)cc1Cl	none
S=C(Nc1ccccc1)Nc1nc2ccccc2n1CCOc1ccc(Br)cc1	RGS4 inh 5.05 | RGS4 block valid 10.5% | RGS4 uninduced inactive | RGS4 inh ctr2 inactive
O=C(Cc1ccccc1)N1CCC(c2ccccc2)C1 (stereo not drawn)	none
COc1ccc(Cl)cc1NC(=O)C(C)OC(=O)c1ccc(NS(=O)(=O)c2ccc3[nH]c(=O)[nH]c3c2)cc1 (stereo not drawn)	RGS4 inh 11 | RGS4 block valid 46% | RGS4 uninduced inactive | RGS4 inh ctr2 inactive
COC(=O)c1cc(C)nc2c1C(=O)C(=O)C=C2N1CCOCC1	RGS4 inh 21 | RGS4 block valid 34% | RGS4 uninduced inactive | RGS4 inh ctr2 inactive
O=c1c2ccccc2nc(/C=C/c2ccc(O)cc2)n1CCc1ccccc1	none
COc1cc(/C=C2\S/C(=N/S(=O)(=O)Cc3ccccc3)NC2=O)c([N+](=O)[O-])cc1OC	none | RGS4 block valid inactive | RGS4 uninduced inactive | RGS4 inh ctr2 inactive
Cc1ccc(S(=O)(=O)/N=c2\sccn2C)cc1	none
O=C(O)CCc1ccc(-c2ccc(Br)cc2)o1	none | RGS4 uninduced inactive | RGS4 inh ctr2 inactive
O=C(NCC1CCCN(Cc2ccc3c(c2)OCCO3)C1)c1ccc2c(c1)OCO2 (stereo not drawn)	none
COc1cc2c(cc1OC)C(CSc1ccccc1C(=O)O)=NC(C)(C)C2	RGS4 inh 5.6 | RGS4 block valid 9.5% | RGS4 uninduced inactive | RGS4 inh ctr2 inactive
COc1ccc(OCC(=O)Nc2ccc3c(c2)nc(CCNC(C)=O)n3C)cc1	none
CCc1ccc2c(c1)c(N=NC1=NC(=O)CS1)c(O)n2C	none | RGS4 uninduced inactive | RGS4 inh ctr2 inactive
COc1ccc(OC)c(C(C[N+](=O)[O-])c2c(C)cc3ccccn23)c1 (stereo not drawn)	none | RGS4 block valid inactive | RGS4 uninduced inactive | RGS4 inh ctr2 inactive
CCc1cccc(NC(=O)Cn2c(=O)n(CCC(=O)NCC3CCCO3)c(=O)c3cc(OC)c(OC)cc32)c1 (stereo not drawn)	none
COc1cc(/C=C2/S/C(=N/S(=O)(=O)c3ccccc3)NC2=O)c([N+](=O)[O-])cc1OC	RGS4 inh 5.9 | RGS4 block valid 38% | RGS4 uninduced 50% | RGS4 inh ctr2 inactive
CCN1CCN(C(=O)/C=C/c2ccc(C(C)C)cc2)CC1	none
CC(C)N(CCCNC(=O)Cn1c(=O)c2cccn2c2ccccc21)Cc1ccccc1	none | RGS4 block valid inactive | RGS4 uninduced inactive | RGS4 inh ctr2 inactive
COc1ccc(C(=O)/C=C/c2ccsc2)cc1CSCC(=O)O	RGS4 inh 4.99 | RGS4 block valid 10.0% | RGS4 uninduced inactive | RGS4 inh ctr2 inactive
Cc1ccc(C(=O)/C=C\C(=O)c2ccc(C)cc2)cc1	none | RGS4 block valid inactive | RGS4 uninduced inactive | RGS4 inh ctr2 inactive
Cc1cccc2cc(C(c3nnnn3C(C)(C)C)N(Cc3ccco3)CC3CCCO3)c(=O)[nH]c12 (stereo not drawn)	none | RGS4 block valid inactive | RGS4 uninduced inactive | RGS4 inh ctr2 inactive
